Source: ChEMBL document CHEMBL3407339, “A novel series of thiazolyl-pyrazoline derivatives: synthesis and evaluation of antifungal activity, cytotoxicity and genotoxicity” (Eur J Med Chem, 2015)
≈ marks a conversion by molar mass, not a printed value.

system: Nakaseomyces glabratus; assay: Antifungal activity against Candida glabrata clinical isolate after 48 hrs by broth microdilution assay; assay type: functional; conditions: not given
Method in brief: (§1)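 Broth microdilution of DMSO stocks serially diluted in sterile water (4 to 0.0039 mg/mL). Yeasts grown on SDA at 37 °C for 24 h, suspended in double-strength PDB at 10⁵ spores/mL. Incubated at 37 °C for 48 h, then sprayed with 0.5% aqueous TTC. MIC = lowest concentration inhibiting visible growth. Ketoconazole reference.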

SMILES | MIC
CC(=O)N1CCN(c2ccc(OCC3COC(Cn4ccnc4)(c4ccc(Cl)cc4Cl)O3)cc2)CC1 (stereo unspecified) [KETOCONAZOLE] | 62.5 µg/mL (≈ 118 µM)
Cc1ccc(C2=NN(c3nc(-c4ccccc4)cs3)C(c3ccc(F)cc3)C2)s1 (stereo unspecified) | 125 µg/mL (≈ 298 µM)
CS(=O)(=O)c1ccc(-c2csc(N3N=C(c4ccc(Cl)s4)CC3c3ccc(F)cc3)n2)cc1 (stereo unspecified) | 250 µg/mL (≈ 483 µM)
Cc1ccc(C2=NN(c3nc(-c4ccc(Br)cc4)cs3)C(c3ccc(F)cc3)C2)s1 (stereo unspecified) | 125 µg/mL (≈ 251 µM)

system: Candida albicans; assay: Antifungal activity against Candida albicans ATCC 90028 after 48 hrs by broth microdilution assay; assay type: functional; conditions: ATCC 90028, 48 h; method in brief: as §1

SMILES | MIC
CC(=O)N1CCN(c2ccc(OCC3COC(Cn4ccnc4)(c4ccc(Cl)cc4Cl)O3)cc2)CC1 (stereo unspecified) [KETOCONAZOLE] | 62.5 µg/mL (≈ 118 µM)
Cc1ccc(C2=NN(c3nc(-c4ccccc4)cs3)C(c3ccc(F)cc3)C2)s1 (stereo unspecified) | 500 µg/mL (≈ 1190 µM)
CS(=O)(=O)c1ccc(-c2csc(N3N=C(c4ccc(Cl)s4)CC3c3ccc(F)cc3)n2)cc1 (stereo unspecified) | 250 µg/mL (≈ 483 µM)
Cc1ccc(C2=NN(c3nc(-c4ccc(Br)cc4)cs3)C(c3ccc(F)cc3)C2)s1 (stereo unspecified) | 250 µg/mL (≈ 502 µM)

system: Candida tropicalis; assay: Antifungal activity against Candida tropicalis NRLL Y 12968 after 48 hrs by broth microdilution assay; assay type: functional; conditions: NRLL Y 12968, 48 h; method in brief: as §1

SMILES | MIC
CC(=O)N1CCN(c2ccc(OCC3COC(Cn4ccnc4)(c4ccc(Cl)cc4Cl)O3)cc2)CC1 (stereo unspecified) [KETOCONAZOLE] | 125 µg/mL (≈ 235 µM)
Cc1ccc(C2=NN(c3nc(-c4ccccc4)cs3)C(c3ccc(F)cc3)C2)s1 (stereo unspecified) | 500 µg/mL (≈ 1190 µM)
CS(=O)(=O)c1ccc(-c2csc(N3N=C(c4ccc(Cl)s4)CC3c3ccc(F)cc3)n2)cc1 (stereo unspecified) | 250 µg/mL (≈ 483 µM)
Cc1ccc(C2=NN(c3nc(-c4ccc(Br)cc4)cs3)C(c3ccc(F)cc3)C2)s1 (stereo unspecified) | 250 µg/mL (≈ 502 µM)

system: Pichia kudriavzevii; assay: Antifungal activity against Candida krusei NRLL Y 7179 after 48 hrs by broth microdilution assay; assay type: functional; conditions: NRLL Y 7179, 48 h; method in brief: as §1

SMILES | MIC
CC(=O)N1CCN(c2ccc(OCC3COC(Cn4ccnc4)(c4ccc(Cl)cc4Cl)O3)cc2)CC1 (stereo unspecified) [KETOCONAZOLE] | 125 µg/mL (≈ 235 µM)
Cc1ccc(C2=NN(c3nc(-c4ccccc4)cs3)C(c3ccc(F)cc3)C2)s1 (stereo unspecified) | 500 µg/mL (≈ 1190 µM)
CS(=O)(=O)c1ccc(-c2csc(N3N=C(c4ccc(Cl)s4)CC3c3ccc(F)cc3)n2)cc1 (stereo unspecified) | 250 µg/mL (≈ 483 µM)
Cc1ccc(C2=NN(c3nc(-c4ccc(Br)cc4)cs3)C(c3ccc(F)cc3)C2)s1 (stereo unspecified) | 250 µg/mL (≈ 502 µM)

system: [Candida] zeylanoides; assay: Antifungal activity against Candida zeylanoides NRLL Y 1774 after 48 hrs by broth microdilution assay; assay type: functional; conditions: Dujonia zeylanoides, NRLL Y 1774, 48 h; method in brief: as §1

SMILES | MIC
CC(=O)N1CCN(c2ccc(OCC3COC(Cn4ccnc4)(c4ccc(Cl)cc4Cl)O3)cc2)CC1 (stereo unspecified) [KETOCONAZOLE] | 250 µg/mL (≈ 470 µM)
Cc1ccc(C2=NN(c3nc(-c4ccccc4)cs3)C(c3ccc(F)cc3)C2)s1 (stereo unspecified) | 500 µg/mL (≈ 1190 µM)
CS(=O)(=O)c1ccc(-c2csc(N3N=C(c4ccc(Cl)s4)CC3c3ccc(F)cc3)n2)cc1 (stereo unspecified) | 250 µg/mL (≈ 483 µM)
Cc1ccc(C2=NN(c3nc(-c4ccc(Br)cc4)cs3)C(c3ccc(F)cc3)C2)s1 (stereo unspecified) | 250 µg/mL (≈ 502 µM)

system: Candida parapsilosis; assay: Antifungal activity against Candida parapsilosis NRLL Y 12696 after 48 hrs by broth microdilution assay; assay type: functional; conditions: Lodderomyces parapsilosis, NRLL Y 12696, 48 h; method in brief: as §1

SMILES | MIC
CC(=O)N1CCN(c2ccc(OCC3COC(Cn4ccnc4)(c4ccc(Cl)cc4Cl)O3)cc2)CC1 (stereo unspecified) [KETOCONAZOLE] | 15.6 µg/mL (≈ 29.4 µM)
Cc1ccc(C2=NN(c3nc(-c4ccccc4)cs3)C(c3ccc(F)cc3)C2)s1 (stereo unspecified) | 500 µg/mL (≈ 1190 µM)
CS(=O)(=O)c1ccc(-c2csc(N3N=C(c4ccc(Cl)s4)CC3c3ccc(F)cc3)n2)cc1 (stereo unspecified) | 250 µg/mL (≈ 483 µM)
Cc1ccc(C2=NN(c3nc(-c4ccc(Br)cc4)cs3)C(c3ccc(F)cc3)C2)s1 (stereo unspecified) | 250 µg/mL (≈ 502 µM)

system: Aspergillus flavus; assay: Antifungal activity against Aspergillus flavus NRRL 980 after 72 hrs by broth microdilution assay; assay type: functional; conditions: NRRL 980, 72 h
Method in brief: (§2)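 Compounds dissolved in DMSO, diluted in sterile distilled water from 4 to 0.0039 mg/mL. Molds grown on PDA at 25 °C for 5 days, suspended in double-strength PDB at 10⁵ spores/mL. Incubated at 25 °C for 72 h; mycelial growth read under stereo microscope. MIC = lowest concentration inhibiting visible growth. Ketoconazole reference.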

SMILES | MIC
CC(=O)N1CCN(c2ccc(OCC3COC(Cn4ccnc4)(c4ccc(Cl)cc4Cl)O3)cc2)CC1 (stereo unspecified) [KETOCONAZOLE] | 15.6 µg/mL (≈ 29.4 µM)
Cc1ccc(C2=NN(c3nc(-c4ccccc4)cs3)C(c3ccc(F)cc3)C2)s1 (stereo unspecified) | 250 µg/mL (≈ 596 µM)
CS(=O)(=O)c1ccc(-c2csc(N3N=C(c4ccc(Cl)s4)CC3c3ccc(F)cc3)n2)cc1 (stereo unspecified) | 250 µg/mL (≈ 483 µM)
Cc1ccc(C2=NN(c3nc(-c4ccc(Br)cc4)cs3)C(c3ccc(F)cc3)C2)s1 (stereo unspecified) | 250 µg/mL (≈ 502 µM)

system: Aspergillus niger; assay: Antifungal activity against Aspergillus niger ATCC 1094 after 72 hrs by broth microdilution assay; assay type: functional; conditions: ATCC 1094, 72 h; method in brief: as §2

SMILES | MIC
CC(=O)N1CCN(c2ccc(OCC3COC(Cn4ccnc4)(c4ccc(Cl)cc4Cl)O3)cc2)CC1 (stereo unspecified) [KETOCONAZOLE] | 31.2 µg/mL (≈ 58.8 µM)
Cc1ccc(C2=NN(c3nc(-c4ccccc4)cs3)C(c3ccc(F)cc3)C2)s1 (stereo unspecified) | 250 µg/mL (≈ 596 µM)
CS(=O)(=O)c1ccc(-c2csc(N3N=C(c4ccc(Cl)s4)CC3c3ccc(F)cc3)n2)cc1 (stereo unspecified) | 250 µg/mL (≈ 483 µM)
Cc1ccc(C2=NN(c3nc(-c4ccc(Br)cc4)cs3)C(c3ccc(F)cc3)C2)s1 (stereo unspecified) | 250 µg/mL (≈ 502 µM)

system: Aspergillus parasiticus; assay: Antifungal activity against Aspergillus parasiticus NRRL 465 after 72 hrs by broth microdilution assay; assay type: functional; conditions: NRRL 465, 72 h; method in brief: as §2

SMILES | MIC
CC(=O)N1CCN(c2ccc(OCC3COC(Cn4ccnc4)(c4ccc(Cl)cc4Cl)O3)cc2)CC1 (stereo unspecified) [KETOCONAZOLE] | 7.81 µg/mL (≈ 14.7 µM)
Cc1ccc(C2=NN(c3nc(-c4ccccc4)cs3)C(c3ccc(F)cc3)C2)s1 (stereo unspecified) | 250 µg/mL (≈ 596 µM)
CS(=O)(=O)c1ccc(-c2csc(N3N=C(c4ccc(Cl)s4)CC3c3ccc(F)cc3)n2)cc1 (stereo unspecified) | 250 µg/mL (≈ 483 µM)
Cc1ccc(C2=NN(c3nc(-c4ccc(Br)cc4)cs3)C(c3ccc(F)cc3)C2)s1 (stereo unspecified) | 250 µg/mL (≈ 502 µM)

system: Fusarium solani; assay: Antifungal activity against Fusarium solani NRRL 13414 after 72 hrs by broth microdilution assay; assay type: functional; conditions: NRRL 13414, 72 h; method in brief: as §2

SMILES | MIC
CC(=O)N1CCN(c2ccc(OCC3COC(Cn4ccnc4)(c4ccc(Cl)cc4Cl)O3)cc2)CC1 (stereo unspecified) [KETOCONAZOLE] | 62.5 µg/mL (≈ 118 µM)
Cc1ccc(C2=NN(c3nc(-c4ccccc4)cs3)C(c3ccc(F)cc3)C2)s1 (stereo unspecified) | 250 µg/mL (≈ 596 µM)
CS(=O)(=O)c1ccc(-c2csc(N3N=C(c4ccc(Cl)s4)CC3c3ccc(F)cc3)n2)cc1 (stereo unspecified) | 250 µg/mL (≈ 483 µM)
Cc1ccc(C2=NN(c3nc(-c4ccc(Br)cc4)cs3)C(c3ccc(F)cc3)C2)s1 (stereo unspecified) | 250 µg/mL (≈ 502 µM)

system: A549; assay: Antiproliferative activity against human A549 cells after 24 hrs by XTT assay; assay type: functional, cell-based; conditions: A549, 24 h
Method in brief: (§3)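 A549 cells in RPMI and NIH/3T3 cells in DMEM, each with fetal calf serum, antibiotics and 7.5% NaHCO₃, at 37 °C, 5% CO₂. Seeded at 20,000 cells/well, 24 h, then compounds added in medium at 500–3.9 doses (final DMSO <0.1%) for 24 h. XTT read after 3 h at 480 nm (ref 680 nm). IC₅₀ by non-linear regression; triplicates; cisplatin control.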

SMILES | IC50
Cc1ccc(C2=NN(c3nc(-c4ccccc4)cs3)C(c3ccc(F)cc3)C2)s1 (stereo unspecified) | > 500 µg/mL
CS(=O)(=O)c1ccc(-c2csc(N3N=C(c4ccc(Cl)s4)CC3c3ccc(F)cc3)n2)cc1 (stereo unspecified) | > 500 µg/mL
Cc1ccc(C2=NN(c3nc(-c4ccc(Br)cc4)cs3)C(c3ccc(F)cc3)C2)s1 (stereo unspecified) | > 500 µg/mL

system: not listed separately; assay: Cytotoxicity against mouse NIH/3T3 cells after 24 hrs by XTT assay; assay type: cell-based; conditions: NIH3T3, 24 h; method in brief: as §3

SMILES | IC50
Cc1ccc(C2=NN(c3nc(-c4ccccc4)cs3)C(c3ccc(F)cc3)C2)s1 (stereo unspecified) | > 500 µg/mL
CS(=O)(=O)c1ccc(-c2csc(N3N=C(c4ccc(Cl)s4)CC3c3ccc(F)cc3)n2)cc1 (stereo unspecified) | > 500 µg/mL
Cc1ccc(C2=NN(c3nc(-c4ccc(Br)cc4)cs3)C(c3ccc(F)cc3)C2)s1 (stereo unspecified) | > 500 µg/mL
